ChEMBL document CHEMBL1687888, “Synthesis, hypoxia-selective cytotoxicity of new 3-amino-1,2,4-benzotriazine-1,4-dioxide derivatives” (Eur J Med Chem, 2011)
Activity calls are given as the source filed them. The rule behind the calls is not given here.

Key:
SMMC-7721 [1] = assay: Cytotoxicity against human SMMC7721 cells for 72 hrs under hypoxic condition by MTT assay; type: functional, cell-based; details: SMMC-7721, 72 h
Procedure, shortened: (§1)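 RPMI-1640 with heat-inactivated 10% FBS plus penicillin/streptomycin; hypoxia 3% O2, 5% CO2 or normoxia 20% O2, 5% CO2, 37 °C. Compounds dissolved in DMSO at 10.0 mg/mL (stock), then diluted; cells seeded 5×10³ per well. Viability read by MTT kit; IC50 taken as concentration giving 50% absorbance inhibition versus control cells.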

SMMC-7721 [2] = assay: Cytotoxicity against human SMMC7721 cells for 72 hrs under normoxic condition by MTT assay; type: functional, cell-based; details: SMMC-7721, 72 h; procedure, shortened: as §1
K562 [3] = assay: Cytotoxicity against human K562 cells for 72 hrs under hypoxic condition by MTT assay; type: functional, cell-based; details: K562, 72 h; procedure, shortened: as §1
K562 [4] = assay: Cytotoxicity against human K562 cells for 72 hrs under normoxic condition by MTT assay; type: functional, cell-based; details: K562, 72 h; procedure, shortened: as §1
KB [5] = assay: Cytotoxicity against human KB cells for 72 hrs under hypoxic condition by MTT assay; type: functional, cell-based; procedure, shortened: as §1
KB [6] = assay: Cytotoxicity against human KB cells for 72 hrs under normoxic condition by MTT assay; type: functional, cell-based; procedure, shortened: as §1
A549 [7] = assay: Cytotoxicity against human A549 cells for 72 hrs under hypoxic condition by MTT assay; type: functional, cell-based; details: A549, 72 h; procedure, shortened: as §1
A549 [8] = assay: Cytotoxicity against human A549 cells for 72 hrs under normoxic condition by MTT assay; type: functional, cell-based; details: A549, 72 h; procedure, shortened: as §1
PC-3 [9] = assay: Cytotoxicity against human PC3 cells for 72 hrs under hypoxic condition by MTT assay; type: functional, cell-based; details: PC-3, 72 h; procedure, shortened: as §1
PC-3 [10] = assay: Cytotoxicity against human PC3 cells for 72 hrs under normoxic condition by MTT assay; type: functional, cell-based; details: PC-3, 72 h; procedure, shortened: as §1
K562 [11] = assay: Induction of apoptosis in human K562 cells under normoxic condition assessed as DNA fragmentation at 10 uM for 48 hrs using propidium iodide by flow cytometry; type: functional, cell-based
Procedure, shortened: (§2)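 K562 held under hypoxia (3% O2, 5% CO2) or normoxia (20% O2, 5% CO2) at 37 °C, treated 48 h. Cells washed in PBS, fixed in 75% ethanol at −20 °C overnight, RNase-treated 30 min at 37 °C, PI-stained 30 min at room temperature in the dark. DNA content and apoptotic fraction read by flow cytometry.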

K562 [12] = assay: Induction of apoptosis in human K562 cells under hypoxic condition assessed as DNA fragmentation at 10 uM for 48 hrs using propidium iodide by flow cytometry; type: functional, cell-based; procedure, shortened: as §2
K562 [13] = assay: Induction of apoptosis in human K562 cells under normoxic condition assessed as accumulation at Sub-G1 phase at 10 uM for 48 hrs using propidium iodide by flow cytometry (reference value: 5.27%); type: functional
K562 [14] = assay: Induction of apoptosis in human K562 cells under hypoxic condition assessed as accumulation at Sub-G1 phase at 10 uM for 48 hrs using propidium iodide by flow cytometry (reference value: 13.03%); type: functional
K562 [15] = assay: Induction of apoptosis in human K562 cells under hypoxic condition assessed as decrease in procaspase-3 level at 10 uM for 48 hrs by Western blotting; type: functional, cell-based
Procedure, shortened: (§3)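 K562 treated 48 h under hypoxia (3% O2) or normoxia (20% O2), 5% CO2, 37 °C. Lysis buffer: 150 mM NaCl, 50 mM Tris-HCl pH 8.0, 2 mM EGTA, 2 mM EDTA, 25 mM NaF, 25 mM β-glycerophosphate, 0.2% Triton X-100, 0.3% NP-40, 0.1 mM PMSF. Extracts immunoblotted for procaspase-3, cleaved caspase-3, PARP and XIAP.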

K562 [16] = assay: Induction of apoptosis in human K562 cells under hypoxic condition assessed as decrease in XIAP level at 10 uM for 48 hrs by Western blotting; type: functional, cell-based; procedure, shortened: as §3
K562 [17] = assay: Induction of apoptosis in human K562 cells under hypoxic condition assessed as decrease in PARP level at 10 uM for 48 hrs by Western blotting; type: functional, cell-based; procedure, shortened: as §3
K562 [18] = assay: Induction of apoptosis in human K562 cells under hypoxic condition assessed as caspase-3 cleavage at 10 uM for 48 hrs by Western blotting; type: functional, cell-based; procedure, shortened: as §3
K562 [19] = assay: Induction of apoptosis in human K562 cells under hypoxic condition assessed as decrease in XIAP level at 10 uM for 48 hrs by Western blotting
K562 [20] = assay: Induction of apoptosis in human K562 cells under hypoxic condition assessed as decrease in PARP level at 10 uM for 48 hrs by Western blotting
K562 [21] = assay: Induction of apoptosis in human K562 cells under hypoxic condition assessed as decrease in procaspase-3 level at 10 uM for 48 hrs by Western blotting

Structure (SMILES) | IC50 (SMMC-7721 [1]) [µM] | IC50 (SMMC-7721 [2]) [µM] | IC50 (K562 [3]) [µM] | IC50 (K562 [4]) [µM] | IC50 (KB [5]) [µM] | IC50 (KB [6]) [µM] | IC50 (A549 [7]) [µM] | IC50 (A549 [8]) [µM] | IC50 (PC-3 [9]) [µM] | IC50 (PC-3 [10]) [µM] | also measured
CC(OCNc1n[n+]([O-])c2ccccc2[n+]1[O-])c1ccccc1 (stereo not drawn) | 2.47 | 12.9 | 2.24 | 8.72 | 14 | 2.51 | 2.81 | 2.71 | 10.7 | 6.08 | –
COc1ccc(COCNc2n[n+]([O-])c3ccccc3[n+]2[O-])cc1 | 1.15 | 22 | 0.66 | 20.1 | 14.2 | 4.06 | 3.32 | 7.64 | 52.8 | 14.5 | Activity (K562 [11]): Active; Activity (K562 [12]): Active; Activity (K562 [13]): 14.95%; Activity (K562 [14]): 54.24%; Activity (K562 [15]): Active; Activity (K562 [16]): Active; Activity (K562 [17]): Active; Activity (K562 [18]): Active; Activity (K562 [19]): Active; Activity (K562 [20]): Active; Activity (K562 [21]): Active
[O-][n+]1nc(NCOC2CCCCC2)[n+]([O-])c2ccccc21 | 4.17 | 28.2 | 4.88 | 10.8 | 22.1 | 4.39 | 1.2 | 5.18 | 6.67 | 3.25 | –
CCOCNc1n[n+]([O-])c2ccccc2[n+]1[O-] | 4.23 | 27.1 | 4.99 | 15.4 | 22.5 | 2.8 | 4.09 | 10.5 | 7.4 | 15.9 | Activity (K562 [11]): Active; Activity (K562 [12]): Active; Activity (K562 [13]): 14.13%; Activity (K562 [14]): 33.07%; Activity (K562 [15]): Active; Activity (K562 [16]): Active; Activity (K562 [17]): Active; Activity (K562 [18]): Active; Activity (K562 [19]): Active; Activity (K562 [20]): Active; Activity (K562 [21]): Active
[O-][n+]1nc(NCOCc2ccc(C(F)(F)F)cc2)[n+]([O-])c2ccccc21 | 0.78 | 9.45 | 1.24 | 18.3 | 19.8 | 0.39 | 4.27 | 8.42 | 9.31 | 7.65 | Activity (K562 [11]): Active; Activity (K562 [12]): Active; Activity (K562 [13]): 9.5%; Activity (K562 [14]): 32.11%; Activity (K562 [15]): Active; Activity (K562 [16]): Active; Activity (K562 [17]): Active; Activity (K562 [18]): Active; Activity (K562 [19]): Active; Activity (K562 [20]): Active; Activity (K562 [21]): Active
CC(C)CCOCNc1n[n+]([O-])c2ccccc2[n+]1[O-] | 2.86 | 15.9 | 5.85 | 13.1 | 5.21 | 3.04 | 2.11 | 7.27 | 7.52 | 11.1 | –
COCNc1n[n+]([O-])c2ccccc2[n+]1[O-] | 2.48 | 6.67 | 3.79 | 7.8 | 9.07 | 1.58 | 2.77 | 7.45 | 4.27 | 7.51 | –
CCCCCCCOCNc1n[n+]([O-])c2ccccc2[n+]1[O-] | 3.09 | 7.03 | 6.17 | 2.97 | 14 | 2.52 | 3.49 | 2.61 | 0.39 | 1.21 | –
O=[N+]([O-])c1cccc(COCNc2n[n+]([O-])c3ccccc3[n+]2[O-])c1 | 0.52 | 8.54 | 0.65 | 5.65 | 16.6 | 0.58 | 3.44 | 2.89 | > 100 | 3.07 | –
CCCOCNc1n[n+]([O-])c2ccccc2[n+]1[O-] | 5.53 | 19.5 | 3.89 | 17.6 | 10.2 | 1.95 | 3.74 | 7.46 | 7.4 | 14.2 | –
CCCCCOCNc1n[n+]([O-])c2ccccc2[n+]1[O-] | 3.05 | 17 | 3.3 | 14.5 | 39.5 | 1.22 | 2.9 | 6.46 | 8.51 | 9.2 | –
COc1ccc2c(c1)[n+]([O-])nc(NCOCc1ccccc1)[n+]2[O-] | 1.19 | 21.4 | 0.24 | 27.5 | 18.1 | 2.4 | 4.47 | 2.5 | 88.5 | 8.58 | –
[O-][n+]1nc(NCOCc2ccccc2)[n+]([O-])c2ccccc21 | 4.79 | 20.1 | 4.69 | 16.1 | 12.3 | 5.72 | 4.14 | 10.8 | 11.9 | 13.4 | –
Nc1n[n+]([O-])c2ccccc2[n+]1[O-] [TIRAPAZAMINE] | 4.75 | 32.8 | 1.81 | 19.4 | 18.7 | 6.29 | 1.93 | 7.43 | 1.17 | 21 | –
CCCOCNc1n[n+]([O-])c2cc(OC)ccc2[n+]1[O-] | 1.07 | 2.88 | 3.52 | 4.28 | 12 | 3.2 | 2.54 | 2.81 | 10.6 | 6.57 | –
[O-][n+]1nc(NCOCc2ccc(Cl)cc2)[n+]([O-])c2ccccc21 | 0.81 | 14.5 | 1.85 | 3.26 | 8.26 | 1.3 | 2.19 | 1.47 | 5.1 | 5.76 | –
CCCCCOCNc1n[n+]([O-])c2cc(OC)ccc2[n+]1[O-] | 0.55 | 12.9 | 0.45 | 7.11 | 16.9 | 2.81 | 2.51 | 5.04 | 30.9 | 3.63 | –
CCCCOCNc1n[n+]([O-])c2ccccc2[n+]1[O-] | 3.99 | 21.1 | 3.24 | 17.6 | 15.2 | 1.75 | 2.32 | 6.31 | 6.01 | 14.7 | –
COc1ccc2c(c1)[n+]([O-])nc(NCOC(C)c1ccccc1)[n+]2[O-] (stereo not drawn) | 0.74 | 8.04 | 0.25 | 6.69 | 12.4 | 0.22 | 0.22 | 3.13 | > 100 | 4.14 | –
